Experimental data: publication PMC4969713 (Journal of Alzheimer's Disease, 2016)
Where two headings read alike, the source gives them in different places.

Experiments:
BALB/c mice [1] = experiment: Morris water maze, scopolamine-induced amnesia; type: in vivo; details: IP; AVN-101 0.2 mg/kg; Tacrine 3 mg/kg; donepezil 1 mg/kg; scopolamine 1.5 mg/kg
Outline: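 Scopolamine-induced amnesia model in male BALB/c mice. Read-out was time spent in the quadrant where the escape platform had been during the two preceding training days, reported as mean ± SE.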

male BALB/c mice [2] = experiment: Elevated Platform test; type: in vivo; details: IP; Lorazepam 0.05 mg/kg, AVN-101 0.2 mg/kg; initial 2 min
BALB/c mice [3] = experiment: Open Field test; type: in vivo; details: IP; Lorazepam 0.05 mg/kg, AVN-101 0.2 mg/kg
Outline: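 Male BALB/c mice received lorazepam 30 min or test compound 5 min before testing; controls received saline, with at least 8 per group. Time in the central zone was recorded during a 10-min exploration. Comparison with the control group used ANOVA with Fisher LSD.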

BALB/c mice [4] = experiment: Passive avoidance, MK-801-induced amnesia, mice; type: in vivo; details: IP
male BALB/c mice [5] = experiment: Novel object recognition, MK-801-induced; type: in vivo; details: 0.2 mg/kg MK-801; memantine 10 mg/kg; SB-742457 0.2 or 1.0 mg/kg
Outline: (§1)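 All drugs were dissolved in saline and given IP; control animals received saline vehicle. Each group had at least 8 male BALB/c mice. Read-out was novel object recognition index, reported as mean ± SE.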

male BALB/c mice [6] = experiment: Novel object recognition, scopolamine-induced; type: in vivo; details: 1.0 mg/kg scopolamine; memantine 10 mg/kg; SB-742457 0.2 or 1.0 mg/kg
Outline: as §1

femur bone marrow cells = experiment: Chromosomal aberrations in femur bone marrow cells; type: in vivo, mice; details: 20 mg/kg PO single dose, males
Outline: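 Mice 8–12 weeks old, male and female, were dosed orally with test compound or cyclophosphamide 20 mg/kg. Schedule was single dose with kill at 24 h, or qd for 5 days with kill 6 h after the last dose. Colchicine 4 mg/kg was given orally 2.5 h before decapitation. Femur marrow was put into 0.55% KCl at 37°C for 15 min, then spun. Scoring covered 100 metaphases per animal (500 per group), expressed as % aberrant cells.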

5-HT1B receptor = details: cited from earlier work
5-HT2A receptor [7] = target: T1, 5-HT2A receptor (Homo sapiens, UniProt P28223); details: cited from earlier work
T1 sequence (P28223 whole entry): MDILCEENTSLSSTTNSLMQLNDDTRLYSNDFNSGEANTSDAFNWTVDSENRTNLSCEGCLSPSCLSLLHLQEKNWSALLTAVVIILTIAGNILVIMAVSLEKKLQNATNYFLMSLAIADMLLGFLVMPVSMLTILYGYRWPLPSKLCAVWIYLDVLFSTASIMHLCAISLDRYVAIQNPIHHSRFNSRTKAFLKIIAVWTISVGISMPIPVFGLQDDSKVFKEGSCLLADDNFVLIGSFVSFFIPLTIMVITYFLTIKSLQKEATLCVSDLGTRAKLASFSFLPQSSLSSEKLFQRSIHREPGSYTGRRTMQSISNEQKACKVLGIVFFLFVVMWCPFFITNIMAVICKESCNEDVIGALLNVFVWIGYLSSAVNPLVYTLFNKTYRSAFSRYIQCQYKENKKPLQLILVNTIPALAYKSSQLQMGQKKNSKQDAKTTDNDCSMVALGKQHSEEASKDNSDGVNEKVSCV

male BALB/c mice [8] = details: acute pre-dosing; cited from earlier work
male BALB/c mice [9] = experiment: Passive avoidance, scopolamine-induced amnesia, mice; type: in vivo; details: highest dose tested, 1 mg/kg
5-HT2C receptor [10] = target: T2, 5-HT2C receptor (Homo sapiens, UniProt P28335); details: cited from earlier work
T2 sequence (P28335 33-458): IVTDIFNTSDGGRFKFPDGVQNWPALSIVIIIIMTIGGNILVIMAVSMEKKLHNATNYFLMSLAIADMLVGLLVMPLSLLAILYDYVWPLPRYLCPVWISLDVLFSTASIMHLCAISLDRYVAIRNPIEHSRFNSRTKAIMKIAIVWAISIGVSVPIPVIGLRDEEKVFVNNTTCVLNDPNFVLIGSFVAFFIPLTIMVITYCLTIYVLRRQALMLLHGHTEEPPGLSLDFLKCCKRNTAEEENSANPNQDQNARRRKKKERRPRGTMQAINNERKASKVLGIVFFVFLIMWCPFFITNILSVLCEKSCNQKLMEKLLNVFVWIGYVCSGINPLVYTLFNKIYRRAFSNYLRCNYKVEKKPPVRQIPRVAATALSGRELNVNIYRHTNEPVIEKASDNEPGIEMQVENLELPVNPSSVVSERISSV

5-HT7 receptor [11] = target: T3, 5-HT7 receptor (Homo sapiens, UniProt P34969); details: cited from earlier work
T3 sequence (P34969 whole entry): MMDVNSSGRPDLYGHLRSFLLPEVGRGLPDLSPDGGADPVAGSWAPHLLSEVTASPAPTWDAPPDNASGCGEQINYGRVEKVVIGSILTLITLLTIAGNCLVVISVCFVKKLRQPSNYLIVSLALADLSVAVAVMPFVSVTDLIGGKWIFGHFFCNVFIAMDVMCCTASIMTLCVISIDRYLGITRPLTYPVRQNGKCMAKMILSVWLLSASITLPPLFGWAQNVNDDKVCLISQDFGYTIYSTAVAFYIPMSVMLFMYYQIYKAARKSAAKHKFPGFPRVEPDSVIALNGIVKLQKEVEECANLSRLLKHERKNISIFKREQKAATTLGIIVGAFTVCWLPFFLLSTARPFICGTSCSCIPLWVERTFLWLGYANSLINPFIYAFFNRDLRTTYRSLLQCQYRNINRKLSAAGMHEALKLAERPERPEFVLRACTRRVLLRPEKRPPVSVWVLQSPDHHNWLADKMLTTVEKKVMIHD

5-HT7 receptor [12] = target: T3, 5-HT7 receptor; experiment: Radioligand binding competition, 5-HT7
5-HT2B receptor = 5-HT2B receptor (Homo sapiens, UniProt P41595); details: cited from earlier work
5-HT2B receptor, sequence (P41595 whole entry): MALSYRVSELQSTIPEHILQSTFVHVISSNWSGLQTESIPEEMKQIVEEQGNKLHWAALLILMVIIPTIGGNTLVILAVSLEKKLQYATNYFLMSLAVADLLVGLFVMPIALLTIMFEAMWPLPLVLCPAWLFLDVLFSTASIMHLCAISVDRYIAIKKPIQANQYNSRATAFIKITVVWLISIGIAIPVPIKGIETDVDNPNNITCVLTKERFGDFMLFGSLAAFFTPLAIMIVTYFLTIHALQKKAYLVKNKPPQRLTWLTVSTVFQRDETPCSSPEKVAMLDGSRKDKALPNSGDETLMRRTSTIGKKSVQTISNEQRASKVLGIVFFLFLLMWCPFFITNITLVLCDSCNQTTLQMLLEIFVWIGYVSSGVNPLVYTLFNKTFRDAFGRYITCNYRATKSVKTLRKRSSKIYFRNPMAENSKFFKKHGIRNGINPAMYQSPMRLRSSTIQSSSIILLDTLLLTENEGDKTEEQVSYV

male SHK mice = experiment: Apomorphine-induced disruption of pre-pulse inhibition; type: in vivo; details: IP; apomorphine 20 mg/kg; Haloperidol 1 mg/kg
Outline: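 Male SHK mice received apomorphine as the pro-psychotic agent to disrupt pre-pulse inhibition. Groups: untreated control, apomorphine alone, haloperidol 1 mg/kg as positive control, and test compound at several doses. Groups were compared with the apomorphine-only group by Student test.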

male BALB/c mice [13] = experiment: Elevated Plus-Maze; type: in vivo; details: IP, Buspirone 5 mg/kg; for locomotion (total number of arm visits): M1 5 or 20 mg/kg, M2 1 and 5 mg/kg; for anxiolytic effect (open/closed arm time and visits, defecations): M2 0.05, 0.5, 1.0, 5.0 mg/kg
Outline: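 Elevated plus-maze in mice. Read-outs were open/closed arm time ratio, open/closed visit ratio, defecations and total visits. Each treated group was compared with the placebo group by Student t-test.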

5-HT1A receptor = 5-HT1A receptor (Homo sapiens, UniProt P08908); details: Table 2; cited from earlier work
5-HT1A receptor, sequence (P08908 whole entry): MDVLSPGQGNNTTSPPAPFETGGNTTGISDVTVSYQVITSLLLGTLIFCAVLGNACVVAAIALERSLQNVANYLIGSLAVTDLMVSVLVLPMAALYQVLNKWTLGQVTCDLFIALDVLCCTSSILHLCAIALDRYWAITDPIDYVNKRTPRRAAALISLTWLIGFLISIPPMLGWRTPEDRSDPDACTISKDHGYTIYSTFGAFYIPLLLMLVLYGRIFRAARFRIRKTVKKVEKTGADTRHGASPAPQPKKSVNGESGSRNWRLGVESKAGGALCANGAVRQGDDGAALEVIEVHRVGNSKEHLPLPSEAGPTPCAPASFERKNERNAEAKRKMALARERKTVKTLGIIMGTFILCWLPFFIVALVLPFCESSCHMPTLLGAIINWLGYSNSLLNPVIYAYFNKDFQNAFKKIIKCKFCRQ

Monkeys (Macaca mulatta) = experiment: Q-T interval, monkeys; type: in vivo; details: 15 mg/kg IV
5-HT4 receptor = 5-HT4 receptor (Homo sapiens, UniProt Q13639); experiment: Target panel binding, 5-HT4
histamine H2 receptor = histamine H2 receptor (Homo sapiens, UniProt P25021); experiment: Radioligand binding competition, histamine H2
histamine H2 receptor, sequence (P25021 whole entry): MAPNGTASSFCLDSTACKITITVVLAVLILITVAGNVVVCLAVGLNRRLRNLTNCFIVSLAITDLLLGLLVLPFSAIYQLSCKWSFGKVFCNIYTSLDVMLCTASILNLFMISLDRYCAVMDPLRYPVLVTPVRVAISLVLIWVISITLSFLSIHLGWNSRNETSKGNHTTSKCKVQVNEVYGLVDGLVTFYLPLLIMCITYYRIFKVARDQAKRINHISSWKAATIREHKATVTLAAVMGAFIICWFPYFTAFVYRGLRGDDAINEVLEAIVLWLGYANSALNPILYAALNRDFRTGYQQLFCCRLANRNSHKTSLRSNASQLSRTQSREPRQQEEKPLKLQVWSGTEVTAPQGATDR

5-HT6 receptor = 5-HT6 receptor (Homo sapiens, UniProt P50406); experiment: Radioligand binding competition, 5-HT6
5-HT6 receptor, sequence (P50406 whole entry): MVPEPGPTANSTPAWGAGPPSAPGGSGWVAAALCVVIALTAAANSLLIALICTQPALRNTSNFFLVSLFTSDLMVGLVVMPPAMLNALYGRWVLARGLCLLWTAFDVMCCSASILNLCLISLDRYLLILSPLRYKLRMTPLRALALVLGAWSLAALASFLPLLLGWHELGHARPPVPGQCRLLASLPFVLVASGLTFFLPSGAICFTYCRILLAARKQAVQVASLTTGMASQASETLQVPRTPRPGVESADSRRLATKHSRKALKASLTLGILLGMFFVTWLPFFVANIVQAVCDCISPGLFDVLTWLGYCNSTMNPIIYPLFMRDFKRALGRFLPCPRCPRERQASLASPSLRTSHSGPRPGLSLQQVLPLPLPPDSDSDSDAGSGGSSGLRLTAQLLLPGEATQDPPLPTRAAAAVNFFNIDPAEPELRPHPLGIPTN

5-HT3 receptor = 5-HT3 receptor (Homo sapiens, UniProt P46098); experiment: Target panel binding, 5-HT3
[14] = Phase I pharmacokinetics, single PO dose; type: in vivo, human; details: for AUC0 - >∞ / Cmax / T1/2: label = substance analyzed, Means ± SD
hERG potassium channel = hERG potassium channel (Homo sapiens, UniProt Q12809); experiment: hERG single cell patch clamp in HEK cells; details: potassium currents, patch clamp
hERG potassium channel, sequence (Q12809 whole entry): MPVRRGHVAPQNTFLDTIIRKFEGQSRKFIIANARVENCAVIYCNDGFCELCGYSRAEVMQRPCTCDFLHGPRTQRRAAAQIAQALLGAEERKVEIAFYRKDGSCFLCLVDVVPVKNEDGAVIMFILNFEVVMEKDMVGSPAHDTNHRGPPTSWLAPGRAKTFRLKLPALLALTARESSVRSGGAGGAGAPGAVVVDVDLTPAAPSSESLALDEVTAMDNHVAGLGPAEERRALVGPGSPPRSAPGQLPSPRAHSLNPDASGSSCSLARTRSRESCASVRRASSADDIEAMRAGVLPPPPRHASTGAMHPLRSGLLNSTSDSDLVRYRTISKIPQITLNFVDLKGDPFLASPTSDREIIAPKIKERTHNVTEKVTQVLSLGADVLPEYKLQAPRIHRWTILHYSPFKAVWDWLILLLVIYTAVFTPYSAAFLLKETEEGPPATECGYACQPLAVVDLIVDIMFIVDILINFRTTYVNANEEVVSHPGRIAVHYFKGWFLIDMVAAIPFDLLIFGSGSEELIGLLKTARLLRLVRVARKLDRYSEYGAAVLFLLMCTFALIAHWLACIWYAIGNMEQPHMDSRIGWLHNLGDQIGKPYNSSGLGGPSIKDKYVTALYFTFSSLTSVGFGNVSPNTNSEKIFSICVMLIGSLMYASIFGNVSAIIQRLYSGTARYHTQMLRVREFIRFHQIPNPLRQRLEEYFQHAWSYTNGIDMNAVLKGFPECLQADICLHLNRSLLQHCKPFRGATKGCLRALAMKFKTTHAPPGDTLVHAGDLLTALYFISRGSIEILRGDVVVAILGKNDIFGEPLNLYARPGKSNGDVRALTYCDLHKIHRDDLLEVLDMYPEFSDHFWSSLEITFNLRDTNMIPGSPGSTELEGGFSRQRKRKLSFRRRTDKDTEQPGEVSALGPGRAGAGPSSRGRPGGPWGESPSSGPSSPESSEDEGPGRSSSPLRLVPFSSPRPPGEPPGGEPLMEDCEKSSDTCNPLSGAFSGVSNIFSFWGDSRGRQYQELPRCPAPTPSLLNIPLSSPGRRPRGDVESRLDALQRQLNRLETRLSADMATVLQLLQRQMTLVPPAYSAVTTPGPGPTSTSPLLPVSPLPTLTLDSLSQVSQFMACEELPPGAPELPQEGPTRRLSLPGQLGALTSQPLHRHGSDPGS

Adrenergic α2A = Adrenergic α2A (Homo sapiens, UniProt P08913); experiment: Radioligand competition, adrenergic α2A; type: binding
histamine H1 receptor = histamine H1 receptor (Homo sapiens, UniProt P35367); experiment: Radioligand binding competition, histamine H1
histamine H1 receptor, sequence (P35367 whole entry, species assumed): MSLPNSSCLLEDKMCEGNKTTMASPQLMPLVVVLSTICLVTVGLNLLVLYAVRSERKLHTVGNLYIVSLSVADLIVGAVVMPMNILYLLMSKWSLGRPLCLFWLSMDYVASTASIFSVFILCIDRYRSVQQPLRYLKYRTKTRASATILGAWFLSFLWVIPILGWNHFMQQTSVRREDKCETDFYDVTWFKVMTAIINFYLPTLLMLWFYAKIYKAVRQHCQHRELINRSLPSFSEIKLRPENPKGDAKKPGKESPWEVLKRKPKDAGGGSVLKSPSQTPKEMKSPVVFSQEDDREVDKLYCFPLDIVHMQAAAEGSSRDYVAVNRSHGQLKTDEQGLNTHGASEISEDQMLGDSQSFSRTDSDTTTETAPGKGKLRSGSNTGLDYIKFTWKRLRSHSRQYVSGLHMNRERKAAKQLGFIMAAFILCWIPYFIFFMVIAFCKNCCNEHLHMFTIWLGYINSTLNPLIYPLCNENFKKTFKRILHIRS

5-HT2A receptor [15] = target: T1, 5-HT2A receptor; experiment: Radioligand binding competition, 5-HT2A
Adrenergic α1A = Adrenergic α1A (Homo sapiens, UniProt P35348); experiment: Radioligand competition, adrenergic α1A; type: binding
Adrenergic α1A, sequence (P35348 whole entry): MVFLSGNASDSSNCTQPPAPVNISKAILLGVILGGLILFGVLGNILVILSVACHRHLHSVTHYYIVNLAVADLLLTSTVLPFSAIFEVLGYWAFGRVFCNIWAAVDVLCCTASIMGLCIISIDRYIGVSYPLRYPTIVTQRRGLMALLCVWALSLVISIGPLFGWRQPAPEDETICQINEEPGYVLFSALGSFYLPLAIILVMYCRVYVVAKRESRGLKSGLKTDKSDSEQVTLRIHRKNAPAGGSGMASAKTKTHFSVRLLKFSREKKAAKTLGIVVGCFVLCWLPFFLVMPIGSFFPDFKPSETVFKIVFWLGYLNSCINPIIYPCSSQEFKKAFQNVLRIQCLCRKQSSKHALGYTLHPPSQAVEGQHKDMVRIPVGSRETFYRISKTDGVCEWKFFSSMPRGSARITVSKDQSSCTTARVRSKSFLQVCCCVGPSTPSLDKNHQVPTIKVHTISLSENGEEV

5-HT2C receptor [16] = target: T2, 5-HT2C receptor; experiment: Radioligand binding competition, 5-HT2C
Pharmacokinetics in dogs = type: in vivo, dogs (Beagle); details: for AUC0 - >∞ / Cmax / T1/2 / Tmax: label = substance analyzed
Caco-2 permeability = details: human

SMILES: Nc1c2c(nc3ccccc13)CCCC2 [Tacrine]
- effect on scopolamine-induced amnesia (time in platform quadrant) (BALB/c mice [1]): significant prevention

SMILES: O=C1Nc2ccc(Cl)cc2C(c2ccccc2Cl)=NC1O (centres unmarked) [Lorazepam, reference compound]
- duration of freezing behavior (male BALB/c mice [2]): significantly reduced duration of the freezing behavior
- time spent in the central area (BALB/c mice [3]): significant anxiolytic effect

SMILES: CC12CC3CC(C)(C1)CC(N)(C3)C2 [memantine]
- effect on MK-801-induced amnesia (BALB/c mice [4]): not active
- effect on deficit in novel object recognition (male BALB/c mice [5]): not statistically effective
- effect on deficit in novel object recognition (male BALB/c mice [6]): not statistically effective

SMILES: COc1cc2c(cc1OC)C(=O)C(CC1CCN(Cc3ccccc3)CC1)C2 (centres unmarked) [donepezil]
- effect on scopolamine-induced amnesia (time in platform quadrant) (BALB/c mice [1]): not as effective

SMILES: O=P1(N(CCCl)CCCl)NCCCO1 (centres unmarked) [cyclophosphomide, reference compound]
- Cells with multiple aberrations (femur bone marrow cells): 6.2%
- Total altered metaphases (%) (femur bone marrow cells): 20.8 ± 1.8%
- cells with aberration, Double fragment (femur bone marrow cells): 0.4%
- cells with aberration, Single fragment (femur bone marrow cells): 19.8%
- cells with aberration, exchanges (femur bone marrow cells): 1.0%
- cells with aberration, gaps (femur bone marrow cells): 0.2%

SMILES: O=S(=O)(c1ccccc1)c1cnc2c(N3CCNCC3)cccc2c1 [SB-742457]
- radioligand displacement (5-HT1B receptor; at 1μM): 86%
- radioligand displacement (5-HT2A receptor [7]; at 1μM): 91%
- effective dose range, scopolamine-induced amnesia passive avoidance (male BALB/c mice [8]): 0.5 to 4.5 mg/kg
- preventative effect (male BALB/c mice [9]): very mild preventative effect
- radioligand displacement (5-HT2C receptor [10]; at 1μM): 85%
- effect on deficit in novel object recognition (male BALB/c mice [5]): not statistically effective
- binding inhibition (5-HT7 receptor [11]; at 1μM): ~25%
- effect on deficit in novel object recognition (male BALB/c mice [6]): not statistically effective
- IC50 (5-HT7 receptor [12]): 1270 nM
- radioligand displacement (5-HT2B receptor; at 1μM): 88%

SMILES: O=C(CCCN1CCC(O)(c2ccc(Cl)cc2)CC1)c1ccc(F)cc1 [Haloperidol, reference compound]
- effect on apomorphine-induced disruption of PPI (male SHK mice): able to prevent

SMILES: O=C1CC2(CCCC2)CC(=O)N1CCCCN1CCN(c2ncccn2)CC1 [Buspirone, reference compound]
- locomotion (total number of arm visits) (male BALB/c mice [13]): had no effect on total number of arm visits
- anxiolytic effect (open/closed arm time and visits, defecations) (male BALB/c mice [13]): clear anxiolytic effects

SMILES: Fc1ccc2c(CCNCc3cccc(OCC(F)(F)C(F)F)c3)c[nH]c2c1 [Lu AE58054]
- Ki (5-HT1B receptor; Table 2): > 10000 nM
- Ki (5-HT2A receptor [7]; Table 2): 83 nM
- Ki (5-HT2C receptor [10]; Table 2): 250 nM
- Ki (5-HT7 receptor [11]; Table 2): > 10000 nM
- binding affinity (5-HT7 receptor [11]): very low, if any
- Ki (5-HT1A receptor): 2300 nM
- Ki (5-HT2B receptor; Table 2): > 4100 nM

SMILES: CCCCc1oc2ccccc2c1C(=O)c1cc(I)c(OCCN(CC)CC)c(I)c1 [amiodaron, reference compound]
- effect on heart rate (Monkeys (Macaca mulatta)): no effect on the heart rate

SMILES: Cc1ccc2c(c1)c1c(n2CC(O)c2ccccc2)CCN(C)C1 (centres unmarked) [M1, 2-(2,8-dimethyl-1,2,3,4-tetrahydro-pyrido[[4,3-b]]indol-5-yl)-1-phenyl-ethan-ol]
- interaction (5-HT4 receptor): Neither AVN-101 nor its metabolites, M1 and M2, seem to interact
- lower affinity compared to AVN-101 (histamine H2 receptor): 9 fold
- lower affinity compared to AVN-101 (5-HT6 receptor): 4 fold
- interaction (5-HT3 receptor): Neither AVN-101 nor its metabolites, M1 and M2, seem to interact
- AUC0 - >∞ ([14]; AVN-101 PO 2 mg): 0.22 ± 0.116 ng·h/mL
- Cmax ([14]; AVN-101 PO 2 mg): 0.0561 ± 0.0182 ng/mL
- T1/2 ([14]; AVN-101 PO 2 mg): 2.49 ± 1.2 h
- AUC0 - >∞ ([14]; AVN-101 PO 4 mg): 0.555 ± 0.297 ng·h/mL
- Cmax ([14]; AVN-101 PO 4 mg): 0.112 ± 0.0381 ng/mL
- T1/2 ([14]; AVN-101 PO 4 mg): 2.48 ± 1.27 h
- AUC0 - >∞ ([14]; AVN-101 PO 10 mg): 1.41 ± 0.688 ng·h/mL
- Cmax ([14]; AVN-101 PO 10 mg): 0.292 ± 0.176 ng/mL
- T1/2 ([14]; AVN-101 PO 10 mg): 2.8 ± 1.71 h
- AUC0 - >∞ ([14]; AVN-101 PO 20 mg): 3.1 ± 0.87 ng·h/mL
- Cmax ([14]; AVN-101 PO 20 mg): 0.635 ± 0.311 ng/mL
- T1/2 ([14]; AVN-101 PO 20 mg): 3.85 ± 0.56 h
- Tmax ([14]; after PO AVN-101): around 1 h
- IC50 (hERG potassium channel): 1630 nM
- lower affinity compared to AVN-101 (Adrenergic α2A): 3 fold
- Ki (histamine H1 receptor): ~48 nM
- lower affinity compared to AVN-101 (histamine H1 receptor): 83 fold
- locomotion (total number of arm visits) (male BALB/c mice [13]): some reduction in mice locomotor activity
- anxiolytic effect (open/closed arm time and visits, defecations) (male BALB/c mice [13]): clear anxiolytic effects
- Ki (5-HT7 receptor [12]): 7.72 nM
- lower affinity compared to AVN-101 (5-HT2A receptor [15]): 2 fold
- affinity compared to AVN-101 (Adrenergic α1A): practically same affinity
- lower affinity compared to AVN-101 (5-HT2C receptor [16]): 7 fold
- Fabs (Pharmacokinetics in dogs; M1 PO 5 mg/kg vs IV 1 mg/kg): 8.4%
- AUC0 - >∞ (Pharmacokinetics in dogs; after AVN-101 IV 2 mg/kg): 264.6 ng·min/mL
- Cmax (Pharmacokinetics in dogs; after AVN-101 IV 2 mg/kg): 5.7 ng/mL
- T1/2 (Pharmacokinetics in dogs; after AVN-101 IV 2 mg/kg): 0.857 h
- Tmax (Pharmacokinetics in dogs; after AVN-101 IV 2 mg/kg): 0.083 h
- AUC0 - >∞ (Pharmacokinetics in dogs; after AVN-101 PO 10 mg/kg): 8,995 min×ng/mL
- Cmax (Pharmacokinetics in dogs; after AVN-101 PO 10 mg/kg): 30.1 ng/mL
- T1/2 (Pharmacokinetics in dogs; after AVN-101 PO 10 mg/kg): 2.582 h
- Tmax (Pharmacokinetics in dogs; after AVN-101 PO 10 mg/kg): 1 h
- AUC0 - >∞ (Pharmacokinetics in dogs; after M1 IV 1 mg/kg): 25,894 min×ng/mL
- Cmax (Pharmacokinetics in dogs; after M1 IV 1 mg/kg): 4,550 ng/mL
- T1/2 (Pharmacokinetics in dogs; after M1 IV 1 mg/kg): 0.958 h
- Tmax (Pharmacokinetics in dogs; after M1 IV 1 mg/kg): 0.017 h
- AUC0 - >∞ (Pharmacokinetics in dogs; after M1 PO 5 mg/kg): 10,828 min×ng/mL
- Cmax (Pharmacokinetics in dogs; after M1 PO 5 mg/kg): 43 ng/mL
- T1/2 (Pharmacokinetics in dogs; after M1 PO 5 mg/kg): 2.308 h
- Tmax (Pharmacokinetics in dogs; after M1 PO 5 mg/kg): 2 h

SMILES: COC(=O)c1ccccc1-c1c2ccc(=N)cc-2oc2cc(N)ccc12 [Rhodamine123, reference compound]
- Papp (Caco-2 permeability): 0.6 ± 0.2 ×10⁻⁶ cm/s
- Papp B→A (Caco-2 permeability): 6.8 ± 0.4 ×10⁻⁶ cm/s
